PMC9271465 (ESMO Open, 2022)

What was measured:
wild-type EGFR = wild-type EGFR (Homo sapiens, UniProt P00533); assay: kinase inhibition, wild-type EGFR; format: biochemical; conditions: read-out: IC50 against wild-type EGFR; kinase level; unpublished data
[1] = preclinical tolerability in animals; format: in vivo; conditions: preclinical studies; unpublished data
[2] = phase I dose-escalation: plasma pharmacokinetics; format: in vivo, patients; conditions: for Cmax,ss / t1/2 / AUC0-24 h / Cmax: mean (%CV); for Tmax,ss / Tmax: median (range)
Procedure, shortened: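 Oral tablet, fasted, qd or b.i.d. (25–300 mg). Plasma sampled in cycle 0 after a single dose at pre-dose and 0.5–144 h. Under continuous dosing, sampled pre-dose on cycle 1 days 8 and 15, and on day 21 pre-dose to 24 h (b.i.d. to 12 h). Plasma stored at −80 °C. Noncompartmental analysis; arithmetic mean (%CV), Tmax median (range).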

EGFR T790M-mutated NSCLC = assay: phase I dose-escalation: efficacy; format: in vivo, patients; conditions: FAS
Procedure, shortened: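 Adults with T790M+ NSCLC (ARMS-confirmed) progressing on prior EGFR-TKIs; 3+3 escalation. Oral tablet, empty stomach: single dose day 1, then after 7 days continuous dosing in 21-day cycles (25–300 mg/day) until progression. CT/MRI brain, CT neck/chest/abdomen, bone scan every eight cycles; assessed at baseline, cycles 2, 4, 6, then every 2 cycles. RECIST v1.1 best overall response; disease control confirmed by imaging every 6 weeks.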

[3] = multiple doses 21 days, 25 mg qd, n = 1
[4] = multiple doses 21 days, 50 mg qd, n = 3
[5] = multiple doses 21 days, 100 mg b.i.d., n = 3
[6] = multiple doses 21 days, 100 mg qd, n = 3
[7] = multiple doses 21 days, 200 mg qd, n = 3
[8] = multiple doses 21 days, 300 mg qd, n = 1
[9] = steady state after 21 days of multiple doses

Chain of wild-type EGFR (P00533 25-1210): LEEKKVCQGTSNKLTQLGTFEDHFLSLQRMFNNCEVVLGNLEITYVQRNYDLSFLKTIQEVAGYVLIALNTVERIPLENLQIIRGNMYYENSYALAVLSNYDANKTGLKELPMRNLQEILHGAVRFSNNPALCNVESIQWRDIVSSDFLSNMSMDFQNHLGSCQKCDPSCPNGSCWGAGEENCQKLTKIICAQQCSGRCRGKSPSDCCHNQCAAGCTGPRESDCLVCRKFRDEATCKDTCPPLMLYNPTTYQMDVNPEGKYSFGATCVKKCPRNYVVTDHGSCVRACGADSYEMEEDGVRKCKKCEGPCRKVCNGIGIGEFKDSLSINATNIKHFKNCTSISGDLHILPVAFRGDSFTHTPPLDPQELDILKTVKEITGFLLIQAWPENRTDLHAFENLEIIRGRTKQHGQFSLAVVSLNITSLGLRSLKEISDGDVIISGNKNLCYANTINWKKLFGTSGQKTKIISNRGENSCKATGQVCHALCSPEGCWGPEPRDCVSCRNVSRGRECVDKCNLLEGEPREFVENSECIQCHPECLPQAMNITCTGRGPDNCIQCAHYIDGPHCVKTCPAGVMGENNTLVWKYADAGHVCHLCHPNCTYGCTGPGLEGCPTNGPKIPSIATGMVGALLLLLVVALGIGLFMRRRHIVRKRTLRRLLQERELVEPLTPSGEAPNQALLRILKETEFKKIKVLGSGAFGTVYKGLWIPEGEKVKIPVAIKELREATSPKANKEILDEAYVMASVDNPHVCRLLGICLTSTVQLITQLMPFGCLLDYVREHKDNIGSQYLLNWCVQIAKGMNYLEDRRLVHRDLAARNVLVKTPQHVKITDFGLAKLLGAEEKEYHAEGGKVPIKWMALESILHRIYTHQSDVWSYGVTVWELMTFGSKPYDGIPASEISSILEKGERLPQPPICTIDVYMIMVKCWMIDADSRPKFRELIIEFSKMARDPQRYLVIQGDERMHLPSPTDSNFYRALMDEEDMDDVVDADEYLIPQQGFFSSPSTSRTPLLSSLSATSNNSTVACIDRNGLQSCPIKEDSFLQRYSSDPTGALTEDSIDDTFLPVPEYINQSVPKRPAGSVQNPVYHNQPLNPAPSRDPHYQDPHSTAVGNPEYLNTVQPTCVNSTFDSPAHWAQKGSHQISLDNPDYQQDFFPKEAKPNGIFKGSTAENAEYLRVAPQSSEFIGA

C=CC(=O)Nc1cc(Nc2ncc(Cl)c(Nc3ccccc3C(=O)C(=O)N(C)C)n2)c(OC)cc1N1CCN(C)CC1 [BPI-15086]
IC50 (wild-type EGFR): 503 nM | tolerability in animals [1]: well tolerated | dose dependence of Cmax and AUC0-t ([2]; 25 to 300 mg, single dose and multiple doses): increased in a dose-dependent manner | Cmax,ss [2, 3]: 24.6 (NA) ng/ml | Tmax,ss [2, 3]: 2.88 (2.88-2.88) h | Cmax,ss [2, 4]: 48.5 (64.3) ng/ml | Tmax,ss [2, 4]: 2.08 (2.02-4.00) h | t1/2 ([2]; multiple doses 21 days, 50 mg qd): 8.94 (NA) h | Cmax,ss [2, 5]: 240 (37.9) ng/ml | Tmax,ss [2, 5]: 2.98 (2.03-3.00) h | t1/2 ([2]; multiple doses 21 days, 100 mg b.i.d.): 4.78 (NA) h | Cmax,ss [2, 6]: 84.6 (65.6) ng/ml | Tmax,ss [2, 6]: 3.00 (2.00-3.95) h | Cmax,ss [2, 7]: 209 (71.1) ng/ml | Tmax,ss [2, 7]: 2.02 (1.98-3.00) h | t1/2 ([2]; multiple doses 21 days, 200 mg qd): 9.09 (1.51) h | Cmax,ss [2, 8]: 924 (NA) ng/ml | Tmax,ss [2, 8]: 2.02 (2.02-2.02) h | t1/2 ([2]; multiple doses 21 days, 300 mg qd): 9.84 (NA) h | AUC0-24 h ([2]; single dose, 25 mg qd, n = 1): 285 (NA) h × ng/ml | Cmax ([2]; single dose, 25 mg qd, n = 1): 31.6 (NA) ng/ml | t1/2 ([2]; single dose, 25 mg qd, n = 1): 12.2 (NA) h | Tmax ([2]; single dose, 25 mg qd, n = 1): 1.97 (1.97-1.97) h | AUC0-24 h ([2]; single dose, 50 mg qd, n = 3): 324 (47.7) h × ng/ml | Cmax ([2]; single dose, 50 mg qd, n = 3): 31.3 (40.1) ng/ml | t1/2 ([2]; single dose, 50 mg qd, n = 3): 13.4 (35.2) h | Tmax ([2]; single dose, 50 mg qd, n = 3): 2.93 (2.02-4.05) h | AUC0-24 h ([2]; single dose, 100 mg qd, n = 3): 580 (37.3) h × ng/ml | Cmax ([2]; single dose, 100 mg qd, n = 3): 46.1 (34.7) ng/ml | t1/2 ([2]; single dose, 100 mg qd, n = 3): 11.3 (23.3) h | Tmax ([2]; single dose, 100 mg qd, n = 3): 3.00 (2.03-4.00) h | AUC0-24 h ([2]; single dose, 200 mg qd, n = 7): 2630 (91.2) h × ng/ml | Cmax ([2]; single dose, 200 mg qd, n = 7): 273 (97.8) ng/ml | t1/2 ([2]; single dose, 200 mg qd, n = 7): 9.91 (15.5) h | Tmax ([2]; single dose, 200 mg qd, n = 7): 4.02 (2.02-5.13) h | AUC0-24 h ([2]; single dose, 300 mg qd, n = 3): 3860 (41.3) h × ng/ml | Cmax ([2]; single dose, 300 mg qd, n = 3): 354 (29.5) ng/ml | t1/2 ([2]; single dose, 300 mg qd, n = 3): 14.1 (58.6) h | Tmax ([2]; single dose, 300 mg qd, n = 3): 4.00 (3.98-5.00) h | mean apparent terminal elimination half-life (t1/2), range across doses ([2]; single dose, 25-300 mg): 9.91 to 14.1 h | Median Tmax, range across doses ([2]; single dose, lowest to highest doses 25-300 mg): 1.97 to 4.02 h | mean Vz/F, range across doses ([2]; steady state): 556 to 3830 L | mean apparent oral clearance (CLss/F), range across doses ([2]; steady state): 49.3 to 166 L/h | mean t1/2, range across doses ([2]; steady state): 4.78 to 9.84 h | Cmax,ss, range across doses [2, 9]: 24.6 to 924 ng/mL | Tmax,ss, range across doses [2, 9]: 2.02 to 3.00 h | Best overall response: Complete response (EGFR T790M-mutated NSCLC; 25 mg/day (n = 1)): 0 n (%) | Best overall response: Not evaluable (EGFR T790M-mutated NSCLC; 25 mg/day (n = 1)): 0 n (%) | Best overall response: Partial response (EGFR T790M-mutated NSCLC; 25 mg/day (n = 1)): 0 n (%) | Best overall response: Progressive disease (EGFR T790M-mutated NSCLC; 25 mg/day (n = 1)): 1 (100.0) n (%) | Best overall response: Stable disease (EGFR T790M-mutated NSCLC; 25 mg/day (n = 1)): 0 n (%) | PFS, median (95% CI) (EGFR T790M-mutated NSCLC; 25 mg/day (n = 1)): 1.5 (NE-NE) months | Best overall response: Complete response (EGFR T790M-mutated NSCLC; 50 mg/day (n = 3)): 0 n (%) | Best overall response: Not evaluable (EGFR T790M-mutated NSCLC; 50 mg/day (n = 3)): 0 n (%) | Best overall response: Partial response (EGFR T790M-mutated NSCLC; 50 mg/day (n = 3)): 0 n (%) | Best overall response: Progressive disease (EGFR T790M-mutated NSCLC; 50 mg/day (n = 3)): 1 (33.3) n (%) | Best overall response: Stable disease (EGFR T790M-mutated NSCLC; 50 mg/day (n = 3)): 2 (66.7) n (%) | OS, median (95% CI) (EGFR T790M-mutated NSCLC; 50 mg/day (n = 3)): 15.0 (8.4-15.0) months | PFS, median (95% CI) (EGFR T790M-mutated NSCLC; 50 mg/day (n = 3)): 4.3 (1.6-5.8) months | Best overall response: Complete response (EGFR T790M-mutated NSCLC; 100 mg/day (n = 3)): 0 n (%) | Best overall response: Not evaluable (EGFR T790M-mutated NSCLC; 100 mg/day (n = 3)): 0 n (%) | Best overall response: Partial response (EGFR T790M-mutated NSCLC; 100 mg/day (n = 3)): 1 (33.3) n (%) | Best overall response: Progressive disease (EGFR T790M-mutated NSCLC; 100 mg/day (n = 3)): 2 (66.7) n (%) | Best overall response: Stable disease (EGFR T790M-mutated NSCLC; 100 mg/day (n = 3)): 0 n (%) | DOR, median (95% CI) (EGFR T790M-mutated NSCLC; 100 mg/day (n = 3)): 9.7 (NE-NE) months | OS, median (95% CI) (EGFR T790M-mutated NSCLC; 100 mg/day (n = 3)): 16.1 (NE-NE) months | PFS, median (95% CI) (EGFR T790M-mutated NSCLC; 100 mg/day (n = 3)): 1.6 (1.5-12.6) months | Best overall response: Complete response (EGFR T790M-mutated NSCLC; 200 mg/day (n = 7)): 0 n (%) | Best overall response: Not evaluable (EGFR T790M-mutated NSCLC; 200 mg/day (n = 7)): 1 (14.3) n (%) | Best overall response: Partial response (EGFR T790M-mutated NSCLC; 200 mg/day (n = 7)): 2 (28.6) n (%) | Best overall response: Progressive disease (EGFR T790M-mutated NSCLC; 200 mg/day (n = 7)): 3 (42.9) n (%) | Best overall response: Stable disease (EGFR T790M-mutated NSCLC; 200 mg/day (n = 7)): 1 (14.3) n (%) | DOR, median (95% CI) (EGFR T790M-mutated NSCLC; 200 mg/day (n = 7)): 6.7 (3.7-9.8) months | PFS, median (95% CI) (EGFR T790M-mutated NSCLC; 200 mg/day (n = 7)): 3.0 (1.6-11.3) months | Best overall response: Complete response (EGFR T790M-mutated NSCLC; 300 mg/day (n = 3)): 0 n (%) | Best overall response: Not evaluable (EGFR T790M-mutated NSCLC; 300 mg/day (n = 3)): 1 (33.3) n (%) | Best overall response: Partial response (EGFR T790M-mutated NSCLC; 300 mg/day (n = 3)): 0 n (%) | Best overall response: Progressive disease (EGFR T790M-mutated NSCLC; 300 mg/day (n = 3)): 0 n (%) | Best overall response: Stable disease (EGFR T790M-mutated NSCLC; 300 mg/day (n = 3)): 2 (66.7) n (%) | OS, median (95% CI) (EGFR T790M-mutated NSCLC; 300 mg/day (n = 3)): 9.2 (NE-NE) months | PD, patients (EGFR T790M-mutated NSCLC; 25-mg/day): 100% | PR, patients (EGFR T790M-mutated NSCLC; 25-mg/day, 50-mg/day, and 300-mg/day groups): none of the patients | PD, patients (EGFR T790M-mutated NSCLC; 50-mg/day): 33.3% | DCR (EGFR T790M-mutated NSCLC; 50-mg/day, 2/3 patients): 66.7% | PD, patients (EGFR T790M-mutated NSCLC; 100-mg/day): 66.7% | PR, patients (EGFR T790M-mutated NSCLC; 100-mg/day): 33.3% | DCR (EGFR T790M-mutated NSCLC; 100-mg/day, 1/3 patients): 33.3% | PD, patients (EGFR T790M-mutated NSCLC; 200-mg/day): 42.9% | PR, patients (EGFR T790M-mutated NSCLC; 200-mg/day): 28.6% | DCR (EGFR T790M-mutated NSCLC; 200-mg/day, 3/7 patients): 42.9% | DCR (EGFR T790M-mutated NSCLC; 300-mg/day, 2/3 patients): 66.7% | Best overall response: Complete response (EGFR T790M-mutated NSCLC; All (n = 17)): 0 n (%) | Best overall response: Not evaluable (EGFR T790M-mutated NSCLC; All (n = 17)): 2 (11.8) n (%) | Best overall response: Partial response (EGFR T790M-mutated NSCLC; All (n = 17)): 3 (17.6) n (%) | Best overall response: Progressive disease (EGFR T790M-mutated NSCLC; All (n = 17)): 7 (41.2) n (%) | Best overall response: Stable disease (EGFR T790M-mutated NSCLC; All (n = 17)): 5 (29.4) n (%) | DOR, median (95% CI) (EGFR T790M-mutated NSCLC; All (n = 17)): 9.7 (3.7-9.8) months | OS, median (95% CI) (EGFR T790M-mutated NSCLC; All (n = 17)): 15.0 (8.4-16.1) months | PFS, median (95% CI) (EGFR T790M-mutated NSCLC; All (n = 17)): 1.6 (1.6-5.3) months | CR, patients (EGFR T790M-mutated NSCLC; all 17 patients): No patients showed CR | DCR (EGFR T790M-mutated NSCLC; all 17 patients): 47.1% | ORR (EGFR T790M-mutated NSCLC; all 17 patients): 17.6% | PD, patients (EGFR T790M-mutated NSCLC; all 17 patients): 41.2% | confirmed PR, patients (EGFR T790M-mutated NSCLC; all 17 patients): 17.6% | could not be assessed for response, patients (EGFR T790M-mutated NSCLC; all 17 patients): 11.8% | response (EGFR T790M-mutated NSCLC; one patient of the 25-mg/day dose group): no response was observed | PD, patients (EGFR T790M-mutated NSCLC; three patients in the 300-mg/day group): None
